According to ChEMBL document CHEMBL4004789, “Isochromans and Related Constituents from the Endophytic Fungus Annulohypoxylon truncatum of Zizania caduciflora and Their Anti-Inflammatory Effects” (J Nat Prod, 2017):
The source made the active and inactive calls. The calls are words filed in the database; no cut-off is given here.

Columns and labels:
[1] = Cytotoxicity against C57BL/6 mouse BMDC at 50 uM after 24 hrs by CCK8 assay; type: cell-based
How it was run: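 GM-CSF-derived C57BL/6 BMDCs were seeded at ~1 × 10⁴ cells/well and cultured overnight. Compound was added across a dose series for 24 h. CCK-8 reagent was then added for 1 h, and absorbance at 450 nm was read as viable cell number. Triplicate wells.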

[2] = Anti-inflammatory activity in C57BL/6 mouse BMDC assessed as inhibition of LPS-induced IL-6 production pretreated for 1 hr followed by LPS-stimulation after 18 hrs by ELISA; type: functional, cell-based
How it was run: (§1)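 BMDCs came from wild-type C57BL/6 bone marrow, cultured 6 days with GM-CSF-containing J558L supernatant in RPMI 1640 with 10% FBS; loosely adherent cells were used. Cells were plated at 1 × 10⁵/well and pretreated 1 h with compound at 2, 5, 10, 25 and 50 μM. Stimulation was 10 ng/mL S. minnesota LPS. Murine cytokine in 18 h supernatants was measured by ELISA. Mean + SD, ≥3 independent experiments in triplicate.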

[3] = Anti-inflammatory activity in C57BL/6 mouse BMDC assessed as inhibition of LPS-induced IL12 p40 production pretreated for 1 hr followed by LPS-stimulation after 18 hrs by ELISA; type: functional, cell-based; how it was run: as §1
[4] = Anti-inflammatory activity in C57BL/6 mouse BMDC assessed as inhibition of LPS-induced TNFalpha production pretreated for 1 hr followed by LPS-stimulation after 18 hrs by ELISA; type: functional, cell-based; how it was run: as §1
[5] = system: BMDC; experiment: Anti-inflammatory activity in C57BL/6 mouse BMDC assessed as inhibition of LPS-induced IL-6 production at 50 uM pretreated for 1 hr followed by LPS-stimulation after 18 hrs by ELISA; type: functional, cell-based
How it was run: (§2)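 Wild-type C57BL/6 mouse bone marrow cells were grown 6 days in RPMI 1640 with 10% FBS, 50 μM β-ME, 2 mM glutamine and 3% J558L supernatant (GM-CSF). Non-adherent DCs were plated at 1 × 10⁵/well and given compound at 50 μM for 1 h. They were then stimulated with 10 ng/mL Salmonella minnesota LPS. Supernatant cytokine was measured by ELISA at 18 h. Mean + SD, ≥3 independent experiments in triplicate.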

[6] = system: BMDC; experiment: Anti-inflammatory activity in C57BL/6 mouse BMDC assessed as inhibition of LPS-induced IL12 p40 production at 50 uM pretreated for 1 hr followed by LPS-stimulation after 18 hrs by ELISA; type: functional, cell-based; how it was run: as §2
[7] = system: BMDC; experiment: Anti-inflammatory activity in C57BL/6 mouse BMDC assessed as inhibition of LPS-induced TNFalpha production at 50 uM pretreated for 1 hr followed by LPS-stimulation after 18 hrs by ELISA; type: functional, cell-based; how it was run: as §2

Row | Structure (SMILES) | Activity [1] | IC50 [2] [µM] | IC50 [3] [µM] | IC50 [4] [µM] | inhibition [5] | inhibition [6] | inhibition [7]
1 | COc1cc2c(c(O)c1OC)CO[C@H](C)[C@H]2O | Non-Toxic | > 100 | > 100 | > 100 | – | – | –
2 | C[C@@H]1Cc2cc(O)cc(O)c2CO1 | Non-Toxic | > 100 | > 100 | > 100 | – | – | –
3 | COc1cc2c(c(O)c1OC)CO[C@H](C)C2 | Non-Toxic | > 100 | > 100 | > 100 | – | – | –
4 | COc1cc2c(c(O)c1O)CO[C@H](C)[C@H]2O | Non-Toxic | > 100 | > 100 | > 100 | – | – | –
5 | COc1c(O)cc2c(c1O)CO[C@H](C)C2 | Non-Toxic | > 100 | > 100 | > 100 | – | – | –
6 | Cc1ccc2c(c1O)C(=O)O[C@H](C)C2 | Non-Toxic | > 100 | > 100 | > 100 | – | – | –
7 | C[C@@H]1CC2=C(CO1)C(=O)[C@](C)(O)[C@@H](O)C2 | Non-Toxic | 5.3 | 19.4 | 37.6 | Active | Active | Active
8 | C[S+]([O-])c1ccc(-c2nc(-c3ccc(F)cc3)c(-c3ccncc3)[nH]2)cc1 (stereo not drawn) [SB-203580] | – | 3.5 | 5 | 7.2 | – | – | –
9 | COc1c2c(cc(O)c1O[C@H]1O[C@H](CO)[C@@H](O)[C@H]1O)C[C@@H](C)OC2 | Non-Toxic | > 100 | > 100 | > 100 | – | – | –
